Measured values: the EternaBench riboswitch data

How the values were obtained:
[1] = test system: MS2 coat protein; assay: apparent Kd, MS2 coat protein; higher = weaker binding; RNA-MaP array
Summary of the method: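 On an Illumina sequencing chip, sequenced DNA templates served for transcription of the designed RNAs, which were then bound at room temperature by fluorescently labeled MS2 coat protein at 1.5 nM to 3 μM, with or without input ligand. Apparent Kd is the median of the fits to each cluster's binding curve. Only designs measured on at least 10 clusters were kept.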

[2] = test system: MS2 coat protein; assay: apparent Kd, MS2 coat protein; higher = weaker binding; RNA-MaP array; FMN 200 µM where present
Summary of the method: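 The apparent Kd comes from binding curves fitted cluster by cluster, filtered, and summarised as a median. Those curves followed SNAP-549-labelled MS2 coat protein from 0.7 or 1.5 nM, doubling to 3 µM, on Illumina sequencing-chip clusters where stalled E. coli RNA polymerase had transcribed the designs, without and then with constant ligand. The buffer was 100 mM Tris-HCl pH 7.5, 80 mM KCl, 4 mM MgCl2, BSA, DTT, yeast tRNA and Tween-20, and green signal was normalised to red-channel RNA signal and control-cluster median Fmax.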

[3] = designed as: OFF switch for flavin mononucleotide, no ligand
[4] = ligand present: flavin mononucleotide, designed as: OFF switch for flavin mononucleotide
[5] = designed as: ON switch for flavin mononucleotide, no ligand
[6] = ligand present: flavin mononucleotide, designed as: ON switch for flavin mononucleotide

Sequence | apparent Kd [1, 3] [nM] | apparent Kd [1, 4] [nM] | apparent Kd [2, 3] [nM] | apparent Kd [2, 4] [nM] | further results
CCGUUUGAUCAGAAGGAACCAGUCGAACCAUGUGACAGACAUGAGGAUCACCCAUGUUCGCGCGGUUAGGAUAUGACAGCUCAG | 13.2 | 64.5 |  |  | 
AGAGUGAGAGGAUAUUUUGGCGUAGACAUGAGGAUCACCCAUGUGUCGUGGGCACUGCUGAAAGAAGGCUCAGCUC | 29.3 | 25.3 |  |  | 
GUUUUUUAAGGAUAUUCUAUUUCUAACAUGAGGAUCACCCAUGUACCCUCGUGCUAGCGAGAAGAAGGUAACAAAC | 546 | 427 |  |  | 
CUGAGCCUGUGUGUACAUGAGGAUCACCCAUGUUCGAUAGGGUAGGAUAUCGCAGUUUCUUGAGCCGAGAAGGACCCUAAUGGA | 16.5 | 30.1 |  |  | 
CAAAUAGACCACGAUACCAGAACACAAGGAGUAAUAUCAAACAUGAGGAUCACCCAUGUCUUCCCUUGGCAGCGUAGCACGGAGU |  |  |  |  | apparent Kd ([1]; designed as: OFF switch for theophylline, no ligand): 11.7 nM; apparent Kd ([1]; ligand present: theophylline, designed as: OFF switch for theophylline): 13.3 nM
UUACAAAACCAGAAGGUCUAAAAGAUUAAAUGAGAAGGAUAUGGCUAAACAUGAGGAUCACCCAUGUAGAAAACGAUACGUGAU |  |  |  |  | apparent Kd [1, 5]: 37.8 nM; apparent Kd [1, 6]: 29.9 nM
AUAAUCCCUGUUCAGAGACAUGAGGAUCACCCAUGUUUAACGAGAAGGUGAGUGCGACGGCGUCUCAAGGAUAUCGACGUGACC | 9.05 | 10.4 |  |  | 
UUGGGACAUGAGGAUCACCCAUGUCAGGAUAUAUAUAAUCUGCGCGACGAGGGAUACAAUAGAAGGGACAACGG | 18.2 | 15.1 |  |  | 
AAACAUGAGGAUCACCCAUGUCGUCCAAUGUAGGCCUAUUGCGAGGAUAUCAUGUCCCAACUACGUGAGAAGGCGCGACUACCA | 15.2 | 12.5 |  |  | 
UAACGUACAAAAGGAUAUGCCAAUAGAAAGAUCUUACAAUAAACACAUGAGGAUCACCCAUGUAAGCAGAAGGUUUGGAAACAA | 12.4 | 10.2 |  |  | 
AGUCCCAGGGAGAAGGACAUGAUCACAUGAGGAUCACCCAUGUGAGCCAUUUUAUGUAGGGACGUGUAGGAUAUCCGGACAUGG | 6.27 | 6.11 |  |  | 
GAUCUGGCGGUGAGGAUAUAUAUCAAAUGCAAGGCAUAGAAGGCACAUGAGGAUCACCCAUGUCUGCACCAGGG | 14 | 15.6 |  |  | 
UCGCUCCGUGUAGGAUAUCGCCGUUCUACUCGGCGAGAAGGACAUGAGGAUCACCCAUGUAUGUUAUUAUCACGUGUGGCGCGC |  |  | 18.5 | 29.5 | 
CAUCUUGUGUGAGGAUAUAAUGAUAAGAGGACAUUAGAAGGCACAUGAGGAUCACCCAUGUGGCCAGGUCGGCGGCUCCAUAUA |  |  | 11.4 | 17.3 | 
UGGUUGUCAGGAUAUACGUUUUUUAACUUUUGUUUUAUAUUGUAGAAGGGACAUGAGGAUCACCCAUGUUACGU |  |  | 25.2 | 27.1 | 
UUUGUGUAAGGAUAUCACUACCGGGUCCGGACGCCCGCAGAUGAGAAGGUACAUGAGGAUCACCCAUGUCCCUA |  |  | 19.7 | 26.4 | 
UGUUGUAUUACAGGAUAUCUAUUGUUUUAAUUUAGAGAAGGGUAUUCACAUGAGGAUCACCCAUGUAUAUACGAGGAAGUUGUG |  |  |  |  | apparent Kd [2, 5]: 54 nM; apparent Kd [2, 6]: 61 nM
CCUAUGUGAGGAUAUAGCCACAUUACGAAUAAGUAGUGUGGCUAGAAGGUACAUGAGGAUCACCCAUGUAUGGG |  |  | 167 | 84.1 | 
GUUCAAGUAAAGGAUAUGUAGAGCCGCGAGGCCGCAGAAGGUUGCACAUGAGGAUCACCCAUGUCGUCUCUGAU |  |  | 17.1 | 21.2 | 
GGGUACAUCGGAGGAUAUCAUGUAAAGACAUGAGGAUCACCCAUGUCGAUGGAGACAUCGGAGAUUGAGAAGGCCGAUGUACCG |  |  |  |  | apparent Kd [2, 5]: 26.4 nM; apparent Kd [2, 6]: 6.19 nM
UUAUUAUAUGUAGGAUAUGCAUAUUAUUAUUGUGCAGAAGGACAUGAGGAUCACCCAUGUAUACUAUUAUUAUAUAUUAUAUAU |  |  | 10.8 | 13.6 | 
AGGAUAGGAAAAUUUGUCCAUUGUACAGAAGGCCAACAUGAGGAUCACCCAUGUAAGAAAAGGAUGGAGGAUAUGUAUAGGGCC |  |  |  |  | apparent Kd [2, 5]: 37.6 nM; apparent Kd [2, 6]: 10.6 nM
UUCAAUCACAUAGGAUAUAGAAUAAUAAUUUUUUACAUGAGGAUCACCCAUGUUUUAUUGGGUUUCUAGAAGGAUGAGUUAUUA |  |  |  |  | apparent Kd [2, 5]: 524 nM; apparent Kd [2, 6]: 300 nM
